From ChEMBL document CHEMBL1128719, “The synthesis, structure-activity, and structure-side effect relationships of a series of 8-alkoxy- and 5-amino-8-alkoxyquinolone antibacterial agents” (J Med Chem, 1995)
Converted amounts (≈) assume the structure as drawn.

Legend:
Bacteroides fragilis = assay: In vitro antibacterial activity against Bacteroides fragilis BFA; type: functional
Summary of the method: (§1)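 Microtitration (microdilution) MIC determination in μg/mL against a panel of Gram-positive, Gram-negative and anaerobic organisms. Values come from duplicate or triplicate experiments and are stated accurate to ±50%.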

Clostridioides difficile = assay: In vitro antibacterial activity was tested for Clostridium diff CD1-1; type: functional
Clostridium perfringens = assay: In vitro antibacterial activity against Clostridium perfringens CP 3-1; type: functional
Escherichia coli [1] = assay: In vitro antibacterial activity was tested for Escherichia coli H560; type: functional; summary of the method: as §1
Escherichia coli [2] = assay: In vitro antibacterial activity was tested for Escherichia coli Vogel; type: functional; summary of the method: as §1
Enterobacter cloacae = assay: In vitro antibacterial activity was tested for Enterobacter cloacae HA2646; type: functional
Klebsiella pneumoniae = assay: In vitro antibacterial activity was tested for Klebsiella pneumoniae MGH-2; type: functional; summary of the method: as §1
[3] = system: Peptoniphilus asaccharolyticus; assay: In vitro antibacterial activity was tested for Pepto asac PA 3-1; type: functional; summary of the method: as §1
Providencia rettgeri = assay: In vitro antibacterial activity was tested for Providencia rettgeri H1771; type: functional; summary of the method: as §1
Pseudomonas aeruginosa = assay: In vitro antibacterial activity was tested for Pseudomonas aeruginosa UI-18; type: functional; summary of the method: as §1
Staphylococcus aureus [4] = assay: In vitro antibacterial activity was tested for Staphylococcus aureus H228; type: functional; summary of the method: as §1
Staphylococcus aureus [5] = assay: In vitro antibacterial activity was tested for Staphylococcus aureus UC-76; type: functional; summary of the method: as §1
Streptococcus pneumoniae = assay: In vitro antibacterial activity was tested for Streptococcus pneumoniae SV-1; type: functional; summary of the method: as §1
Streptococcus pyogenes = assay: In vitro antibacterial activity was tested for Streptococcus pyogenes C203; type: functional; summary of the method: as §1
Enterococcus faecalis = assay: In vitro antibacterial activity was tested for Streptococcus faecalis MGH-2; type: functional; summary of the method: as §1
Cutibacterium acnes = assay: In vitro antibacterial activity was tested for Propion acnes PA5-1; type: functional; summary of the method: as §1
V79 = assay: Clonogenic cytotoxicity against Chinese hamster V-79 cells; type: functional, cell-based; details: Cricetulus griseus

CCOc1c(N2CCNC(C)C2)c(F)cc2c(=O)c(C(=O)O)cn(C3CC3)c12 (stereo not drawn)
MIC (Bacteroides fragilis): 3.1 µg/mL (≈ 7.96 µM) | MIC (Clostridioides difficile): 6.3 µg/mL (≈ 16.2 µM) | MIC (Clostridium perfringens): 0.8 µg/mL (≈ 2.05 µM) | MIC (Escherichia coli [1]): 0.05 µg/mL (≈ 0.128 µM) | MIC (Escherichia coli [2]): 0.1 µg/mL (≈ 0.257 µM) | MIC (Enterobacter cloacae): 0.1 µg/mL (≈ 0.257 µM) | MIC (Klebsiella pneumoniae): 0.2 µg/mL (≈ 0.514 µM) | MIC [3]: 1.6 µg/mL (≈ 4.11 µM) | MIC (Providencia rettgeri): 0.4 µg/mL (≈ 1.03 µM) | MIC (Pseudomonas aeruginosa): 3.1 µg/mL (≈ 7.96 µM) | MIC (Staphylococcus aureus [4]): 0.2 µg/mL (≈ 0.514 µM) | MIC (Staphylococcus aureus [5]): 0.05 µg/mL (≈ 0.128 µM) | MIC (Streptococcus pneumoniae): 0.05 µg/mL (≈ 0.128 µM) | MIC (Streptococcus pyogenes): 0.2 µg/mL (≈ 0.514 µM) | MIC (Enterococcus faecalis): 0.2 µg/mL (≈ 0.514 µM) | MIC (Cutibacterium acnes): 3.1 µg/mL (≈ 7.96 µM)

CCOc1c(N2CCCC(N)C2)c(F)c(N)c2c(=O)c(C(=O)O)cn(C3CC3)c12 (stereo not drawn)
MIC (Bacteroides fragilis): 3.1 µg/mL (≈ 7.66 µM) | MIC (Clostridioides difficile): 6.3 µg/mL (≈ 15.6 µM) | MIC (Clostridium perfringens): 0.4 µg/mL (≈ 0.989 µM) | MIC (Escherichia coli [1]): 0.1 µg/mL (≈ 0.247 µM) | MIC (Escherichia coli [2]): 0.2 µg/mL (≈ 0.495 µM) | MIC (Enterobacter cloacae): 0.2 µg/mL (≈ 0.495 µM) | MIC (Klebsiella pneumoniae): 0.4 µg/mL (≈ 0.989 µM) | MIC [3]: 0.8 µg/mL (≈ 1.98 µM) | MIC (Providencia rettgeri): 0.8 µg/mL (≈ 1.98 µM) | MIC (Pseudomonas aeruginosa): 3.1 µg/mL (≈ 7.66 µM) | MIC (Staphylococcus aureus [4]): 0.05 µg/mL (≈ 0.124 µM) | MIC (Staphylococcus aureus [5]): 0.013 µg/mL (≈ 0.0321 µM) | MIC (Streptococcus pneumoniae): 0.025 µg/mL (≈ 0.0618 µM) | MIC (Streptococcus pyogenes): 0.05 µg/mL (≈ 0.124 µM) | MIC (Enterococcus faecalis): 0.1 µg/mL (≈ 0.247 µM) | MIC (Cutibacterium acnes): 3.1 µg/mL (≈ 7.66 µM)

COc1c(N2CCC(CN)CC2)c(F)cc2c(=O)c(C(=O)O)cn(C3CC3)c12
MIC (Bacteroides fragilis): 0.8 µg/mL (≈ 2.05 µM) | MIC (Clostridioides difficile): 0.8 µg/mL (≈ 2.05 µM) | MIC (Clostridium perfringens): 0.4 µg/mL (≈ 1.03 µM) | MIC (Escherichia coli [1]): 0.1 µg/mL (≈ 0.257 µM) | MIC (Escherichia coli [2]): 0.1 µg/mL (≈ 0.257 µM) | MIC (Enterobacter cloacae): 0.1 µg/mL (≈ 0.257 µM) | MIC (Klebsiella pneumoniae): 0.2 µg/mL (≈ 0.514 µM) | MIC [3]: 0.4 µg/mL (≈ 1.03 µM) | MIC (Providencia rettgeri): 0.4 µg/mL (≈ 1.03 µM) | MIC (Pseudomonas aeruginosa): 1.6 µg/mL (≈ 4.11 µM) | MIC (Staphylococcus aureus [4]): 0.1 µg/mL (≈ 0.257 µM) | MIC (Staphylococcus aureus [5]): 0.05 µg/mL (≈ 0.128 µM) | MIC (Streptococcus pneumoniae): 0.025 µg/mL (≈ 0.0642 µM) | IC50 (V79): 94 µg/mL (≈ 241 µM) | MIC (Streptococcus pyogenes): 0.025 µg/mL (≈ 0.0642 µM) | MIC (Enterococcus faecalis): 0.05 µg/mL (≈ 0.128 µM) | MIC (Cutibacterium acnes): 0.4 µg/mL (≈ 1.03 µM)

COc1c(N2CCC(CN)C2)c(F)cc2c(=O)c(C(=O)O)cn(C3CC3)c12 (stereo not drawn)
MIC (Bacteroides fragilis): 0.2 µg/mL (≈ 0.533 µM) | MIC (Clostridioides difficile): 0.2 µg/mL (≈ 0.533 µM) | MIC (Clostridium perfringens): 0.1 µg/mL (≈ 0.266 µM) | MIC (Escherichia coli [1]): 0.025 µg/mL (≈ 0.0666 µM) | MIC (Escherichia coli [2]): 0.05 µg/mL (≈ 0.133 µM) | MIC (Enterobacter cloacae): 0.05 µg/mL (≈ 0.133 µM) | MIC (Klebsiella pneumoniae): 0.1 µg/mL (≈ 0.266 µM) | MIC [3]: 0.2 µg/mL (≈ 0.533 µM) | MIC (Providencia rettgeri): 0.1 µg/mL (≈ 0.266 µM) | MIC (Pseudomonas aeruginosa): 0.8 µg/mL (≈ 2.13 µM) | MIC (Staphylococcus aureus [4]): 0.025 µg/mL (≈ 0.0666 µM) | MIC (Staphylococcus aureus [5]): 0.003 µg/mL (≈ 0.00799 µM) | MIC (Streptococcus pneumoniae): 0.003 µg/mL (≈ 0.00799 µM) | MIC (Streptococcus pyogenes): 0.003 µg/mL (≈ 0.00799 µM) | MIC (Enterococcus faecalis): 0.013 µg/mL (≈ 0.0346 µM) | MIC (Cutibacterium acnes): 0.2 µg/mL (≈ 0.533 µM)

COc1c(N2CC[C@@H](N)C2)c(F)cc2c(=O)c(C(=O)O)cn(C3CC3)c12
MIC (Bacteroides fragilis): 0.4 µg/mL (≈ 1.11 µM) | MIC (Clostridioides difficile): 0.8 µg/mL (≈ 2.21 µM) | MIC (Clostridium perfringens): 0.5 µg/mL (≈ 1.38 µM) | MIC (Escherichia coli [1]): 0.025 µg/mL (≈ 0.0692 µM) | MIC (Escherichia coli [2]): 0.025 µg/mL (≈ 0.0692 µM) | MIC (Enterobacter cloacae): 0.025 µg/mL (≈ 0.0692 µM) | MIC (Klebsiella pneumoniae): 0.025 µg/mL (≈ 0.0692 µM) | MIC [3]: 0.4 µg/mL (≈ 1.11 µM) | MIC (Providencia rettgeri): 0.05 µg/mL (≈ 0.138 µM) | MIC (Pseudomonas aeruginosa): 0.8 µg/mL (≈ 2.21 µM) | MIC (Staphylococcus aureus [4]): 0.05 µg/mL (≈ 0.138 µM) | MIC (Staphylococcus aureus [5]): 0.025 µg/mL (≈ 0.0692 µM) | MIC (Streptococcus pneumoniae): 0.05 µg/mL (≈ 0.138 µM) | MIC (Streptococcus pyogenes): 0.05 µg/mL (≈ 0.138 µM) | MIC (Enterococcus faecalis): 0.05 µg/mL (≈ 0.138 µM) | MIC (Cutibacterium acnes): 0.2 µg/mL (≈ 0.553 µM)

NC1CCCN(c2c(F)cc3c(=O)c(C(=O)O)cn(C4CC4)c3c2Cl)C1 (stereo not drawn)
MIC (Bacteroides fragilis): 0.2 µg/mL (≈ 0.527 µM) | MIC (Clostridioides difficile): 0.4 µg/mL (≈ 1.05 µM) | MIC (Clostridium perfringens): 0.1 µg/mL (≈ 0.263 µM) | MIC [3]: 0.4 µg/mL (≈ 1.05 µM) | MIC (Cutibacterium acnes): 0.2 µg/mL (≈ 0.527 µM)

COc1c(N2CC[C@H](N)C2)c(F)c(N)c2c(=O)c(C(=O)O)cn(C3CC3)c12
MIC (Bacteroides fragilis): 1.6 µg/mL (≈ 4.25 µM) | MIC (Clostridioides difficile): 3.1 µg/mL (≈ 8.24 µM) | MIC (Clostridium perfringens): 0.8 µg/mL (≈ 2.13 µM) | MIC (Escherichia coli [1]): 0.05 µg/mL (≈ 0.133 µM) | MIC (Escherichia coli [2]): 0.05 µg/mL (≈ 0.133 µM) | MIC (Enterobacter cloacae): 0.05 µg/mL (≈ 0.133 µM) | MIC (Klebsiella pneumoniae): 0.1 µg/mL (≈ 0.266 µM) | MIC [3]: 1.6 µg/mL (≈ 4.25 µM) | MIC (Providencia rettgeri): 0.2 µg/mL (≈ 0.531 µM) | MIC (Pseudomonas aeruginosa): 0.8 µg/mL (≈ 2.13 µM) | MIC (Staphylococcus aureus [4]): 0.025 µg/mL (≈ 0.0664 µM) | MIC (Staphylococcus aureus [5]): 0.013 µg/mL (≈ 0.0345 µM) | MIC (Streptococcus pneumoniae): 0.025 µg/mL (≈ 0.0664 µM) | MIC (Streptococcus pyogenes): 0.05 µg/mL (≈ 0.133 µM) | MIC (Enterococcus faecalis): 0.1 µg/mL (≈ 0.266 µM) | MIC (Cutibacterium acnes): 1.6 µg/mL (≈ 4.25 µM)

NC1CCCN(c2nc3c(cc2F)c(=O)c(C(=O)O)cn3C2CC2)C1 (stereo not drawn)
MIC (Bacteroides fragilis): 25 µg/mL (≈ 72.2 µM) | MIC (Clostridioides difficile): > 25 µg/mL | MIC (Clostridium perfringens): 0.8 µg/mL (≈ 2.31 µM) | MIC [3]: 6.3 µg/mL (≈ 18.2 µM) | MIC (Cutibacterium acnes): 6.3 µg/mL (≈ 18.2 µM)

Nc1c(F)c(N2CCCC(N)C2)c(F)c2c1c(=O)c(C(=O)O)cn2C1CC1 (stereo not drawn)
IC50 (V79): 19 µg/mL (≈ 50.2 µM)
